Measurements as given in ChEMBL document CHEMBL3525946, “Species comparison of in vivo P-glycoprotein-mediated brain efflux using mdr1a-deficient rats and mice” (Drug Metab Dispos, 2012).

Columns and labels:
[1] = Percentage unbound in Crl:NMRI(Han) mouse plasma at 1 uM after 5 hrs by equilibrium dialysis method; format: ADME, cell-free
Method in brief: (§1)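 Equilibrium dialysis (12-14 kDa membrane) of plasma or brain homogenate from naïve male Sprague-Dawley rats or Crl:NMRI(Han) mice. Donor side spiked to 1 µM final; receiver phosphate buffer pH 7.4; 37°C for 5 h. Buffer phase quantified by LC-MS. Brain fu corrected for homogenate dilution to intact tissue. Mean of two independent determinations.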

[2] = Percentage unbound in Sprague-Dawley rat plasma at 1 uM after 5 hrs by equilibrium dialysis method; format: ADME, cell-free; method in brief: as §1
[3] = Total plasma concentration in wild type Sprague-Dawley rat expressing Abcb1a treated with venlafaxine at 9 mg/kg/day administered through continuous minipump treatment for 3 days by UPLC-MS analysis; format: ADME, organism-based; conditions: other: continuous minipump
Method in brief: (§2)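 Subcutaneous osmotic minipump infusion for 3 days to steady state, implanted under isoflurane (rats 10 µl/h, mice 1 µl/h). Mdr1a-deficient (SD-Abcb1a knockout rats; Crl:CF1-Abcb1a mutant mice) and wild-type animals, n=3-5 per group. After decapitation, EDTA plasma and whole brain (homogenized 1:4 in 70% acetonitrile) were precipitated with internal standard. Parent and metabolites quantified by UPLC-MS. Mean ± SEM.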

[4] = Total drug level in wild type Sprague-Dawley rat brain expressing Abcb1a treated with venlafaxine at 9 mg/kg/day administered through continuous minipump treatment for 3 days by UPLC-MS analysis; format: ADME, organism-based; conditions: other: continuous minipump, read-out: Drug uptake; method in brief: as §2
[5] = Total brain to plasma partition coefficient of the compound in wild type Sprague-Dawley rat expressing Abcb1a treated with venlafaxine at 9 mg/kg/day administered through continuous minipump treatment for 3 days; format: ADME, organism-based; conditions: brain and plasma, other: continuous minipump
Method in brief: (§3)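 Kp is total brain concentration divided by total plasma concentration at steady state. Measured after a 3-day subcutaneous osmotic minipump infusion in mdr1a-deficient or wild-type rats or mice, n=3-5. Concentrations determined by UPLC-MS in plasma and in whole-brain homogenate (70% acetonitrile). Mean ± SEM.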

[6] = Total plasma concentration in mdr1a-deficient rat treated with venlafaxine at 9 mg/kg/day administered through continuous minipump treatment for 3 days by UPLC-MS analysis; format: ADME, organism-based; conditions: other: continuous minipump; method in brief: as §2
[7] = Total drug level in mdr1a-deficient rat brain treated with venlafaxine at 9 mg/kg/day administered through continuous minipump treatment for 3 days by UPLC-MS analysis; format: ADME, organism-based; conditions: other: continuous minipump, read-out: Drug uptake; method in brief: as §2
[8] = Total brain to plasma partition coefficient of the compound in mdr1a-deficient rat treated with venlafaxine at 9 mg/kg/day administered through continuous minipump treatment for 3 days; format: ADME, organism-based; conditions: brain and plasma, other: continuous minipump; method in brief: as §3
[9] = Total plasma concentration in mdr1a-deficient mouse treated with venlafaxine at 12 mg/kg/day administered through continuous minipump treatment for 3 days by UPLC-MS analysis; format: ADME, organism-based; conditions: other: continuous minipump; method in brief: as §2
[10] = Total drug level in mdr1a-deficient mouse brain treated with venlafaxine at 12 mg/kg/day administered through continuous minipump treatment for 3 days by UPLC-MS analysis; format: ADME, organism-based; conditions: other: continuous minipump, read-out: Drug uptake; method in brief: as §2
[11] = Total brain to plasma partition coefficient of the compound in mdr1a-deficient mouse treated with venlafaxine at 12 mg/kg/day administered through continuous minipump treatment for 3 days; format: ADME, organism-based; conditions: other: continuous minipump; method in brief: as §3
[12] = Percentage unbound in Sprague-Dawley rat brain at 1 uM after 5 hrs by equilibrium dialysis method; format: ADME, tissue-based; method in brief: as §1
[13] = Total plasma concentration in wild type Crl:CF1 mouse expressing Abcb1a mutant treated with venlafaxine at 12 mg/kg/day administered through continuous minipump treatment for 3 days by UPLC-MS analysis; format: ADME, organism-based; conditions: other: continuous minipump; method in brief: as §2
[14] = Total drug level in wild type Crl:CF1 mouse brain expressing Abcb1a mutant treated with venlafaxine at 12 mg/kg/day administered through continuous minipump treatment for 3 days by UPLC-MS analysis; format: ADME, organism-based; conditions: other: continuous minipump, read-out: Drug uptake; method in brief: as §2
[15] = Total brain to plasma partition coefficient of the compound in wild type Crl:CF1 mouse expressing Abcb1a mutant treated with venlafaxine at 12 mg/kg/day administered through continuous minipump treatment for 3 days; format: ADME, organism-based; conditions: other: continuous minipump; method in brief: as §3
[16] = Unbound brain to plasma partition coefficient of the compound in wild type Sprague-Dawley rat expressing Abcb1a treated with venlafaxine at 9 mg/kg/day administered through continuous minipump treatment for 3 days; format: ADME, organism-based; conditions: other: continuous minipump, read-out: K(p,uu,brain)
Method in brief: (§4)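 Kp,uu is (Cbrain,total × fu,brain)/(Cplasma,total × fu,plasma). Total concentrations were measured at steady state after a 3-day subcutaneous minipump infusion in knockout or wild-type animals. Species-matched free fractions came from 5 h, 37°C equilibrium dialysis at 1 µM in naïve plasma and brain homogenate.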

[17] = Unbound brain to plasma partition coefficient of the compound in mdr1a-deficient Sprague-Dawley rat treated with venlafaxine at 9 mg/kg/day administered through continuous minipump treatment for 3 days; format: ADME, organism-based; conditions: other: continuous minipump, read-out: K(p,uu,brain); method in brief: as §4
[18] = Percentage unbound in Crl:NMRI(Han) mouse brain at 1 uM after 5 hrs by equilibrium dialysis method; format: ADME, tissue-based; method in brief: as §1
[19] = Unbound brain to plasma partition coefficient of the compound in wild type Crl:CF1 mouse expressing Abcb1a mutant treated with venlafaxine at 12 mg/kg/day administered through continuous minipump treatment for 3 days; format: ADME, organism-based; conditions: other: continuous minipump, read-out: K(p,uu,brain); method in brief: as §4
[20] = Unbound brain to plasma partition coefficient of the compound in mdr1a-deficient mouse treated with venlafaxine at 12 mg/kg/day administered through continuous minipump treatment for 3 days; format: ADME, organism-based; conditions: other: continuous minipump, read-out: K(p,uu,brain); method in brief: as §4

Row | fraction unbound at 5 h, 1 µM [1] | fraction unbound at 5 h, 1 µM [2] | concentration at 72 h [3] [ng/mL] | concentration at 72 h [4] [ng/g] | Kp at 72 h [5] | concentration at 72 h [6] [ng/mL] | concentration at 72 h [7] [ng/g] | Kp at 72 h [8] | concentration at 72 h [9] [ng/mL] | concentration at 72 h [10] [ng/g] | Kp at 72 h [11] | fraction unbound at 5 h, 1 µM [12] | concentration at 72 h [13] [ng/mL] | concentration at 72 h [14] [ng/g] | Kp at 72 h [15] | Kp uu at 72 h [16] | Kp uu at 72 h [17] | fraction unbound at 5 h, 1 µM [18] | Kp uu at 72 h [19] | Kp uu at 72 h [20] | Compound
1 | 0.54 | 0.2 | – | – | – | – | – | – | – | – | – | – | – | – | – | – | – | – | – | – | Cc1nc2n(c(=O)c1CCN1CCC(c3noc4cc(F)ccc34)CC1)CC(O)CC2 (configuration not stated)
2 | 0.8 | 0.32 | 6.8 | 9.3 | 1.4 | 10 | 79 | 8.9 | 11 | 77 | 7 | 0.08 | 17 | 25 | 1.5 | 0.34 | 2 | 0.16 | 0.29 | 1.4 | CNCC(c1ccc(OC)cc1)C1(O)CCCCC1 (configuration not stated) [N-DESMETHYLVENLAFAXINE]
